Laboratory results taken from publication PMC4716659 (European journal of medicinal chemistry, 2015).
Converted amounts (≈) assume the structure as drawn. “Also recorded” adds a separate entry of the source.

Key:
S. aureus VRS5 (VRSA) [1] = experiment: MIC, broth microdilution; assay type: cell-based, Staphylococcus aureus; details: Staphylococcus aureus, VRSA
S. aureus NRS37 (VISA) [2] = experiment: MIC, broth microdilution; assay type: cell-based, Staphylococcus aureus; details: Staphylococcus aureus, NRS37|VISA
S. aureus NRS194 (MRSA) [3] = experiment: MIC, broth microdilution; assay type: cell-based, Staphylococcus aureus; details: Staphylococcus aureus, MRSA|NRS194
S. aureus VRS1 (VRSA) [4] = experiment: MIC, broth microdilution; assay type: cell-based, Staphylococcus aureus; details: Staphylococcus aureus, VRSA
S. aureus USA 400 (MRSA) [5] = experiment: MIC, broth microdilution; assay type: cell-based, Staphylococcus aureus; details: Staphylococcus aureus, MRSA|USA400
[6] = test system: methicillin-resistant Staphylococcus aureus (MRSA) ATCC 43300; experiment: MIC, broth microdilution; assay type: cell-based; details: Staphylococcus aureus, ATCC43300|MRSA
S. aureus NRS194 (MRSA) [7] = experiment: MBC, plating onto TSA; assay type: cell-based, Staphylococcus aureus; details: Staphylococcus aureus, MRSA|NRS194
S. aureus VRS1 (VRSA) [8] = experiment: MBC, plating onto TSA; assay type: cell-based, Staphylococcus aureus; details: Staphylococcus aureus, VRSA
S. aureus NRS1 (VISA) [9] = experiment: MBC, plating onto TSA; assay type: cell-based, Staphylococcus aureus; details: Staphylococcus aureus, NRS1|VISA
S. aureus VRS4 (VRSA) [10] = experiment: MBC, plating onto TSA; assay type: cell-based, Staphylococcus aureus; details: Staphylococcus aureus, VRSA
S. aureus NRS119 (MRSA) [11] = experiment: MIC, broth microdilution; assay type: cell-based, Staphylococcus aureus; details: Staphylococcus aureus, MRSA|NRS119
S. aureus VRS4 (VRSA) [12] = experiment: MIC, broth microdilution; assay type: cell-based, Staphylococcus aureus; details: Staphylococcus aureus, VRSA
S. aureus USA500 (MRSA) [13] = experiment: MIC, broth microdilution; assay type: cell-based, Staphylococcus aureus; details: Staphylococcus aureus, MRSA|USA500
S. aureus NRS19 (VISA) [14] = experiment: MIC, broth microdilution; assay type: cell-based, Staphylococcus aureus; details: Staphylococcus aureus, NRS19|VISA
S. aureus USA500 (MRSA) [15] = experiment: MBC, plating onto TSA; assay type: cell-based, Staphylococcus aureus; details: Staphylococcus aureus, MRSA|USA500
[16] = test system: human embryonic kidney (HEK293) cell line; experiment: In vitro cytotoxicity, MTS assay; details: 40 μg/mL
S. aureus VRS5 (VRSA) [17] = experiment: MBC, plating onto TSA; assay type: cell-based, Staphylococcus aureus; details: Staphylococcus aureus, VRSA
S. aureus NRS119 (MRSA) [18] = experiment: MBC, plating onto TSA; assay type: cell-based, Staphylococcus aureus; details: Staphylococcus aureus, MRSA|NRS119
S. aureus USA300 (MRSA) [19] = experiment: MBC, plating onto TSA; assay type: cell-based, Staphylococcus aureus; details: Staphylococcus aureus, MRSA|USA300
S. aureus USA 400 (MRSA) [20] = experiment: MBC, plating onto TSA; assay type: cell-based, Staphylococcus aureus; details: Staphylococcus aureus, MRSA|USA400
three VRSA strains = experiment: MIC against VRSA strains; assay type: cell-based; details: Staphylococcus aureus
[21] = test system: S. aureus ATCC 43300 (MRSA); experiment: MBC, plating onto TSA; assay type: cell-based, Staphylococcus aureus; details: Staphylococcus aureus, ATCC43300|MRSA
S. aureus NRS1 (VISA) [22] = experiment: MIC, broth microdilution; assay type: cell-based, Staphylococcus aureus; details: Staphylococcus aureus, NRS1|VISA
S. aureus NRS107 (MRSA) [23] = experiment: MIC, broth microdilution; assay type: cell-based, Staphylococcus aureus; details: Staphylococcus aureus, MRSA|NRS107
S. aureus NRS37 (VISA) [24] = experiment: MBC, plating onto TSA; assay type: cell-based, Staphylococcus aureus; details: Staphylococcus aureus, NRS37|VISA
S. aureus NRS107 (MRSA) [25] = experiment: MBC, plating onto TSA; assay type: cell-based, Staphylococcus aureus; details: Staphylococcus aureus, MRSA|NRS107
S. aureus USA300 (MRSA) [26] = experiment: MIC, broth microdilution; assay type: cell-based, Staphylococcus aureus; details: Staphylococcus aureus, MRSA|USA300
S. aureus NRS19 (VISA) [27] = experiment: MBC, plating onto TSA; assay type: cell-based, Staphylococcus aureus; details: Staphylococcus aureus, NRS19|VISA
MRSA USA300 = experiment: Time-kill analysis; assay type: cell-based, Staphylococcus aureus; details: MRSA USA300, 3 × MIC, 37 °C
Procedure, shortened: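 Late-log-phase cells diluted to ~1 × 10^8 CFU/mL in MHB and exposed to test compound or vancomycin in triplicate at 37 °C. 20 μL samples taken at 0, 2, 4, 6, 8, 10, 12 and 24 h, serially diluted in PBS, and plated on TSA. Plates incubated 18–20 h at 37 °C, then viable CFU/mL counted. Data given as mean ± standard deviation.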

two VISA isolates = experiment: MIC against VISA isolates; assay type: cell-based; details: Staphylococcus aureus
[28] = human, microsomes, pH 7.4

MIC (S. aureus VRS5 (VRSA) [1]) [µg/mL] | MIC (S. aureus NRS37 (VISA) [2]) [µg/mL] | MIC (S. aureus NRS194 (MRSA) [3]) [µg/mL] | MIC (S. aureus VRS1 (VRSA) [4]) [µg/mL] | MIC (S. aureus USA 400 (MRSA) [5]) [µg/mL] | MIC (S. aureus NRS119 (MRSA) [11]) [µg/mL] | MIC (S. aureus VRS4 (VRSA) [12]) [µg/mL] | MIC (S. aureus USA500 (MRSA) [13]) [µg/mL] | MIC (S. aureus NRS19 (VISA) [14]) [µg/mL] | MIC (S. aureus NRS1 (VISA) [22]) [µg/mL] | Compound | MBC (S. aureus NRS194 (MRSA) [7]) [µg/mL] | MBC (S. aureus VRS1 (VRSA) [8]) [µg/mL] | MBC (S. aureus NRS1 (VISA) [9]) [µg/mL] | MBC (S. aureus VRS4 (VRSA) [10]) [µg/mL] | MBC (S. aureus USA500 (MRSA) [15]) [µg/mL] | MBC (S. aureus VRS5 (VRSA) [17]) [µg/mL] | MBC (S. aureus NRS119 (MRSA) [18]) [µg/mL] | MBC (S. aureus USA300 (MRSA) [19]) [µg/mL] | MBC (S. aureus USA 400 (MRSA) [20]) [µg/mL] | MBC [21] [µg/mL] | also measured
6.7 (≈ 16 µM) | 3.3 (≈ 7.9 µM) | 6.7 (≈ 16 µM) | 6.7 (≈ 16 µM) | 6.7 (≈ 16 µM) | 6.7 (≈ 16 µM) | 6.7 (≈ 16 µM) | 3.3 (≈ 7.9 µM) | 3.3 (≈ 7.9 µM) | 3.3 (≈ 7.9 µM) | [H]/N=C(\N)NN=C(C)c1sc(-c2ccc(-c3ccc(C(F)(F)F)cc3)cc2)nc1C [22c, (E)-2-(1-(4-Methyl-2-(4′-(trifluoromethyl)-[1,1′-biphenyl]-4-yl)thiazol-5-yl)ethylidene)hydrazinecarboximidamide] | 13.3 (≈ 31.9 µM) | 6.7 (≈ 16 µM) | 3.3 (≈ 7.9 µM) | 6.7 (≈ 16 µM) | 3.3 (≈ 7.9 µM) | 6.7 (≈ 16 µM) | 6.7 (≈ 16 µM) | 6.7 (≈ 16 µM) | 13.3 (≈ 31.9 µM) | 3.3 (≈ 7.9 µM) | MIC ([6]; MRSA ATCC 43300): 3.3 µg/mL (≈ 7.9 µM); toxicity to mammalian cells (MTS assay) [16]: toxic; MIC (three VRSA strains): 6.7 µg/mL (≈ 16 µM); MIC (S. aureus NRS107 (MRSA) [23]): 3.3 µg/mL (≈ 7.9 µM); MBC (S. aureus NRS37 (VISA) [24]): 3.3 µg/mL (≈ 7.9 µM); MBC (S. aureus NRS107 (MRSA) [25]): 6.7 µg/mL (≈ 16 µM); MIC (S. aureus USA300 (MRSA) [26]): 6.7 µg/mL (≈ 16 µM); MBC (S. aureus NRS19 (VISA) [27]): 3.3 µg/mL (≈ 7.9 µM)
 |  |  |  |  |  |  |  |  |  | CC(=O)CC(c1ccccc1)c1c(O)c2ccccc2oc1=O (stereo not shown) [Warfarin] |  |  |  |  |  |  |  |  |  |  | NADPH-dependent CLint [28]: 0.0 µL/min/mg; NADPH-free CLint [28]: 0.0 µL/min/mg
3.2 (≈ 8.01 µM) | 1.6 (≈ 4 µM) | 1.6 (≈ 4 µM) | 3.2 (≈ 8.01 µM) | 1.6 (≈ 4 µM) | 1.6 (≈ 4 µM) | 3.2 (≈ 8.01 µM) | 1.6 (≈ 4 µM) | 1.6 (≈ 4 µM) | 1.6 (≈ 4 µM) | [H]/N=C(\N)NN=C(C)c1sc(-c2ccc(-c3cccc4ccccc34)cc2)nc1C [compound 25, (E)-2-(1-(4-Methyl-2-(4-(naphthalen-1-yl)phenyl)thiazol-5-yl)ethylidene)hydrazinecarboximidamide] | 1.6 (≈ 4 µM) | 3.2 (≈ 8.01 µM) | 1.6 (≈ 4 µM) | 3.2 (≈ 8.01 µM) | 3.2 (≈ 8.01 µM) | 3.2 (≈ 8.01 µM) | 1.6 (≈ 4 µM) | 1.6 (≈ 4 µM) | 1.6 (≈ 4 µM) | 1.6 (≈ 4 µM) | time to completely eradicate MRSA growth (MRSA USA300): 10 h; MIC ([6]; MRSA ATCC 43300): 1.6 µg/mL (≈ 4 µM); MIC (two VISA isolates): 1.6 µg/mL (≈ 4 µM); toxicity to mammalian cells (MTS assay) [16]: not toxic; also recorded: improved toxicity profile; MIC (S. aureus NRS107 (MRSA) [23]): 1.6 µg/mL (≈ 4 µM); MBC (S. aureus NRS37 (VISA) [24]): 1.6 µg/mL (≈ 4 µM); MBC (S. aureus NRS107 (MRSA) [25]): 1.6 µg/mL (≈ 4 µM); MIC (S. aureus USA300 (MRSA) [26]): 1.6 µg/mL (≈ 4 µM); MBC (S. aureus NRS19 (VISA) [27]): 1.6 µg/mL (≈ 4 µM)

Compound | MIC (S. aureus VRS5 (VRSA) [1]) [µg/mL] | MIC (S. aureus NRS37 (VISA) [2]) [µg/mL] | MIC (S. aureus NRS194 (MRSA) [3]) [µg/mL] | MIC (S. aureus VRS1 (VRSA) [4]) [µg/mL] | MIC (S. aureus USA 400 (MRSA) [5]) [µg/mL] | MIC (S. aureus NRS119 (MRSA) [11]) [µg/mL] | MIC (S. aureus VRS4 (VRSA) [12]) [µg/mL] | MIC (S. aureus USA500 (MRSA) [13]) [µg/mL] | MIC (S. aureus NRS19 (VISA) [14]) [µg/mL] | MIC (S. aureus NRS1 (VISA) [22]) [µg/mL] | MBC (S. aureus NRS194 (MRSA) [7]) [µg/mL] | MBC (S. aureus VRS1 (VRSA) [8]) [µg/mL] | MBC (S. aureus NRS1 (VISA) [9]) [µg/mL] | MBC (S. aureus VRS4 (VRSA) [10]) [µg/mL] | MBC (S. aureus USA500 (MRSA) [15]) [µg/mL] | MBC (S. aureus VRS5 (VRSA) [17]) [µg/mL] | MBC (S. aureus NRS119 (MRSA) [18]) [µg/mL] | MBC (S. aureus USA300 (MRSA) [19]) [µg/mL] | MBC (S. aureus USA 400 (MRSA) [20]) [µg/mL] | MBC [21] [µg/mL] | also measured
CN[C@H](CC(C)C)C(=O)N[C@H]1C(=O)N[C@@H](CC(N)=O)C(=O)N[C@H]2C(=O)N[C@H]3C(=O)N[C@H](C(=O)N[C@H](C(=O)O)c4cc(O)cc(O)c4-c4cc3ccc4O)[C@H](O)c3ccc(c(Cl)c3)Oc3cc2cc(c3O[C@@H]2O[C@H](CO)[C@@H](O)[C@H](O)[C@H]2O[C@H]2C[C@](C)(N)[C@H](O)[C@H](C)O2)Oc2ccc(cc2Cl)[C@H]1O [Vancomycin, reference compound] | > 190 | 3 (≈ 2.07 µM) | 0.7 (≈ 0.483 µM) | > 190 | 0.7 (≈ 0.483 µM) | < 1.5 | > 190 | 0.7 (≈ 0.483 µM) | < 1.5 | 3 (≈ 2.07 µM) | 0.7 (≈ 0.483 µM) | > 190 | 3 (≈ 2.07 µM) | > 190 | 0.7 (≈ 0.483 µM) | > 190 | < 1.5 | 0.7 (≈ 0.483 µM) | 0.7 (≈ 0.483 µM) | 0.7 (≈ 0.483 µM) | time to completely eradicate MRSA growth (MRSA USA300): 24 h; MIC [6]: 0.7 µg/mL (≈ 0.483 µM); MIC (two VISA isolates): 3 µg/mL (≈ 2.07 µM); MIC (three VRSA strains): > 190 µg/mL; MIC (S. aureus NRS107 (MRSA) [23]): < 1.5 µg/mL; MBC (S. aureus NRS37 (VISA) [24]): 3 µg/mL (≈ 2.07 µM); MBC (S. aureus NRS107 (MRSA) [25]): < 1.5 µg/mL; MIC (S. aureus USA300 (MRSA) [26]): 0.7 µg/mL (≈ 0.483 µM); MBC (S. aureus NRS19 (VISA) [27]): < 1.5 µg/mL
